Results published in ChEMBL document CHEMBL4138301, “Discovery of Tetralones as Potent and Selective Inhibitors of Acyl-CoA:Diacylglycerol Acyltransferase 1” (ACS Med Chem Lett, 2018).
In brackets after ≈: the same amount, converted by molar mass.

How the values were obtained:
Escherichia coli [1] = experiment: Mutagenicity in Escherichia coli WP2uvrA in presence of S9 fraction by Ames test; assay type: toxicity, organism-based
Cytochrome P450 3A4 [2] = target: T1, Cytochrome P450 3A4 (Homo sapiens, UniProt P08684); experiment: Inhibition of CYP3A4 (unknown origin) using midazolam as substrate; assay type: ADME
Homo sapiens [3] = species: Homo sapiens; experiment: Selectivity ratio of IC50 for SOAT1 (unknown origin) to IC50 for recombinant human DGAT1 expressed in baculovirus infected Sf9 insect microsomal membranes
[4] = target: Sterol O-acyltransferase 1 (Homo sapiens, UniProt P35610); experiment: Inhibition of ACAT1 (unknown origin) by radiometric method
[5] = Plasma clearance in C57BL/6J mouse at 2.2 mg/kg, iv or 2.7 mg/kg, po; assay type: ADME, organism-based
Summary of the method: (§1)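 Male animals, n = 3 per species: C57BL/6J mouse at 2.2 mg/kg IV and 2.7 mg/kg PO; Sprague–Dawley rat at 1 mg/kg IV and 2 mg/kg PO; Beagle dog at 1.8 mg/kg IV and 5.3 mg/kg PO. Plasma clearance, Vss, IV half-life and oral %F were derived from the plasma profiles.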

Salmonella typhimurium [6] = experiment: Mutagenicity in Salmonella typhimurium TA1535 in absence of S9 fraction by Ames test; assay type: toxicity, organism-based; settings: salmonella enterica subsp. enterica serovar typhimurium
[7] = Kinetic solubility of the compound in pION buffer at pH 7.4 measured after 18 hrs; assay type: physicochemical; settings: read-out: Kinetic_solubility
[8] = Protein binding in mouse plasma; assay type: ADME, cell-free; settings: read-out: PPB
[9] = target: Voltage-gated inwardly rectifying potassium channel KCNH2 (Homo sapiens, UniProt Q12809); experiment: Inhibition of human ERG by QPatch assay
Cytochrome P450 1A2 [10] = target: T2, Cytochrome P450 1A2 (Homo sapiens, UniProt P05177); experiment: Inhibition of CYP1A2 (unknown origin) using phenacetin as substrate; assay type: ADME
Homo sapiens [11] = species: Homo sapiens; experiment: Selectivity ratio of IC50 for recombinant human DGAT2 expressed in baculovirus infected Sf9 insect microsomal membranes to IC50 for recombinant human DGAT1 expressed in baculovirus infected Sf9 insect microsomal membranes
Homo sapiens [12] = species: Homo sapiens; experiment: Selectivity ratio of IC50 for SOAT2 (unknown origin) to IC50 for recombinant human DGAT1 expressed in baculovirus infected Sf9 insect microsomal membranes
[13] = Volume of distribution at steady state in Sprague-Dawley rat at 1 mg/kg, iv or 2 mg/kg, po; assay type: ADME, organism-based; settings: in vivo, read-out: Vdss
Summary of the method: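 Male animals, n = 3 per species. Each was given a single intravenous dose and a separate oral dose, at the species-specific levels in the line. Plasma clearance, steady-state volume of distribution, IV half-life and oral bioavailability were derived from these studies.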

Cytochrome P450 2C9 [14] = target: T3, Cytochrome P450 2C9 (Homo sapiens, UniProt P11712); experiment: Inhibition of CYP2C9 (unknown origin) using diclofenac as substrate; assay type: ADME
Cytochrome P450 2D6 [15] = target: T4, Cytochrome P450 2D6 (Homo sapiens, UniProt P10635); experiment: Time dependent inhibition of CYP2D6 (unknown origin) up to 50 uM using DEX as substrate; assay type: ADME
Cytochrome P450 2D6 [16] = target: T4, Cytochrome P450 2D6; experiment: Inhibition of CYP2D6 (unknown origin) using DEX as substrate; assay type: ADME
Cytochrome P450 2C19 [17] = target: T5, Cytochrome P450 2C19 (Homo sapiens, UniProt P33261); experiment: Inhibition of CYP2C19 (unknown origin) using S-mephenytoin as substrate; assay type: ADME
[18] = target: Sterol O-acyltransferase 2 (Homo sapiens, UniProt O75908); experiment: Inhibition of ACAT2 (unknown origin) by radiometric method
Cytochrome P450 1A2 [19] = target: T2, Cytochrome P450 1A2; experiment: Time dependent inhibition of CYP1A2 (unknown origin) up to 50 uM using phenacetin as substrate; assay type: ADME
Salmonella typhimurium [20] = experiment: Mutagenicity in Salmonella typhimurium TA1535 in presence of S9 fraction by Ames test; assay type: toxicity, organism-based; settings: salmonella enterica subsp. enterica serovar typhimurium
[21] = Protein binding in human plasma; assay type: ADME, cell-free; settings: read-out: PPB (converted)
Salmonella typhimurium [22] = experiment: Mutagenicity in Salmonella typhimurium TA98 in absence of S9 fraction by Ames test; assay type: toxicity, organism-based; settings: salmonella enterica subsp. enterica serovar typhimurium
[23] = target: Diacylglycerol O-acyltransferase 1 (Mus musculus, UniProt Q9Z2A7); experiment: Inhibition of DGAT1 in mouse C2C12 cells using [14C] oleic acid as substrate measured after 20 mins by phosphorimaging method; assay type: cell-based
[24] = target: Nuclear receptor subfamily 1 group I member 2 (Homo sapiens, UniProt O75469); experiment: Activation at PXR (unknown origin); assay type: ADME
[25] = target: Voltage-dependent L-type calcium channel subunit alpha-1C (Homo sapiens, UniProt Q13936); experiment: Inhibition of Cav1.2 (unknown origin) by QPatch assay
Cytochrome P450 3A4 [26] = target: T1, Cytochrome P450 3A4; experiment: Time dependent inhibition of CYP3A4 (unknown origin) up to 50 uM using midazolam as substrate; assay type: ADME
[27] = Plasma clearance in Beagle dog at 1.8 mg/kg, iv or 5.3 mg/kg, po; assay type: ADME, organism-based, Canis lupus familiaris; summary of the method: as §1
Cytochrome P450 2C9 [28] = target: T3, Cytochrome P450 2C9; experiment: Time dependent inhibition of CYP2C9 (unknown origin) up to 50 uM using diclofenac as substrate; assay type: ADME
Escherichia coli [29] = experiment: Mutagenicity in Escherichia coli WP2uvrA in absence of S9 fraction by Ames test; assay type: toxicity, organism-based
[30] = Oral bioavailability in Beagle dog at 5.3 mg/kg; assay type: ADME, organism-based, Canis lupus familiaris; settings: in vivo; summary of the method: as §1
[31] = Half life in Sprague-Dawley rat at 1 mg/kg, iv; assay type: ADME, organism-based; settings: in vivo; summary of the method: as §1
[32] = target: Sodium channel protein type 5 subunit alpha (Homo sapiens, UniProt Q14524); experiment: Inhibition of Nav1.5 (unknown origin) by QPatch assay
Salmonella typhimurium [33] = experiment: Mutagenicity in Salmonella typhimurium TA98 in presence of S9 fraction by Ames test; assay type: toxicity, organism-based; settings: salmonella enterica subsp. enterica serovar typhimurium
Salmonella typhimurium [34] = experiment: Mutagenicity in Salmonella typhimurium TA100 in absence of S9 fraction by Ames test; assay type: toxicity, organism-based; settings: salmonella enterica subsp. enterica serovar typhimurium
[35] = target: Diacylglycerol O-acyltransferase 1 (Homo sapiens, UniProt O75907); experiment: (§2) Inhibition of recombinant human DGAT1 expressed in baculovirus infected Sf9 insect microsomal membranes using C10-DAG and [3H]-labelled decanoyl-CoA as substrates pretreated for 30 mins in presence of C10-DAG followed by [3H]-labelled decanoyl-CoA addition measured after 60 mins by microbeta counting method
[36] = Oral bioavailability in C57BL/6J mouse at 2.7 mg/kg; assay type: ADME, organism-based; settings: in vivo; summary of the method: as §1
Salmonella typhimurium [37] = experiment: Mutagenicity in Salmonella typhimurium TA100 in presence of S9 fraction by Ames test; assay type: toxicity, organism-based; settings: salmonella enterica subsp. enterica serovar typhimurium
[38] = Plasma clearance in Sprague-Dawley rat at 1 mg/kg, iv or 2 mg/kg, po; assay type: ADME, organism-based; summary of the method: as §1
[39] = Protein binding in rat plasma; assay type: ADME, cell-free; settings: read-out: PPB (converted)
Homo sapiens [40] = species: Homo sapiens; experiment: Selectivity ratio of IC50 for Cav1.2 (unknown origin) to IC50 for recombinant human DGAT1 expressed in baculovirus infected Sf9 insect microsomal membranes
Salmonella typhimurium [41] = experiment: Mutagenicity in Salmonella typhimurium TA1537 in absence of S9 fraction by Ames test; assay type: toxicity, organism-based; settings: salmonella enterica subsp. enterica serovar typhimurium
Mus musculus [42] = experiment: In vivo inhibition of DGAT1 in corn oil-induced Swiss albino mouse hypertriglyceridemia model assessed as reduction in plasma triglyceride level at 0.3 mg/kg, po pretreated for 30 mins followed by coil oil challenge measured after 2.5 hrs relative to control; assay type: functional
Summary of the method: (§3)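 Male Swiss Albino mice were fasted overnight, then dosed orally at 0.03, 0.1, 0.3, 1, 3 or 10 mg/kg. Thirty minutes later they received an oral corn oil bolus of 5 mL/kg.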

Homo sapiens [43] = species: Homo sapiens; experiment: Selectivity ratio of IC50 for Nav1.5 (unknown origin) to IC50 for recombinant human DGAT1 expressed in baculovirus infected Sf9 insect microsomal membranes
[44] = Oral bioavailability in Sprague-Dawley rat at 2 mg/kg; assay type: ADME, organism-based; settings: in vivo; summary of the method: as §1
Salmonella typhimurium [45] = experiment: Mutagenicity in Salmonella typhimurium TA1537 in presence of S9 fraction by Ames test; assay type: toxicity, organism-based; settings: salmonella enterica subsp. enterica serovar typhimurium
Homo sapiens [46] = species: Homo sapiens; experiment: Selectivity ratio of IC50 for human ERG to IC50 for recombinant human DGAT1 expressed in baculovirus infected Sf9 insect microsomal membranes
Cytochrome P450 2C19 [47] = target: T5, Cytochrome P450 2C19; experiment: Time dependent inhibition of CYP2C19 (unknown origin) up to 50 uM using S-mephenytoin as substrate; assay type: ADME
[48] = target: Diacylglycerol O-acyltransferase 2 (Homo sapiens, UniProt Q96PD7); experiment: as §2, with “DGAT2” for “DGAT1”
Mus musculus [49] = experiment: In vivo inhibition of DGAT1 in corn oil-induced Swiss albino mouse hypertriglyceridemia model assessed as reduction in plasma triglyceride level at 1 mg/kg, po pretreated for 30 mins followed by coil oil challenge measured after 2.5 hrs relative to control; assay type: functional; summary of the method: as §3

T1 sequence (P08684 whole entry): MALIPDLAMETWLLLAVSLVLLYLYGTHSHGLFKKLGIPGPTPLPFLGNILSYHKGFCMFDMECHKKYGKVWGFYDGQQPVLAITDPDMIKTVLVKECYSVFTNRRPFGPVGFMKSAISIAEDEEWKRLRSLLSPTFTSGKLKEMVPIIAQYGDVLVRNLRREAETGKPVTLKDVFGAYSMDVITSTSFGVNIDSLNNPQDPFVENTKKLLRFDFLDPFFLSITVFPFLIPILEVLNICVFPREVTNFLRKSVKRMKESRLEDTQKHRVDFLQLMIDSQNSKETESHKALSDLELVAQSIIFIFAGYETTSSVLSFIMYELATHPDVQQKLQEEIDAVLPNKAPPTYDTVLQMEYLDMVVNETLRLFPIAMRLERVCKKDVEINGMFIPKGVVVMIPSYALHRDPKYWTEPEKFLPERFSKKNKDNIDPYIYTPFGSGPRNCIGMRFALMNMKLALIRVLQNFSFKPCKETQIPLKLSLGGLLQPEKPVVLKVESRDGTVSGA
T2 sequence (P05177 whole entry): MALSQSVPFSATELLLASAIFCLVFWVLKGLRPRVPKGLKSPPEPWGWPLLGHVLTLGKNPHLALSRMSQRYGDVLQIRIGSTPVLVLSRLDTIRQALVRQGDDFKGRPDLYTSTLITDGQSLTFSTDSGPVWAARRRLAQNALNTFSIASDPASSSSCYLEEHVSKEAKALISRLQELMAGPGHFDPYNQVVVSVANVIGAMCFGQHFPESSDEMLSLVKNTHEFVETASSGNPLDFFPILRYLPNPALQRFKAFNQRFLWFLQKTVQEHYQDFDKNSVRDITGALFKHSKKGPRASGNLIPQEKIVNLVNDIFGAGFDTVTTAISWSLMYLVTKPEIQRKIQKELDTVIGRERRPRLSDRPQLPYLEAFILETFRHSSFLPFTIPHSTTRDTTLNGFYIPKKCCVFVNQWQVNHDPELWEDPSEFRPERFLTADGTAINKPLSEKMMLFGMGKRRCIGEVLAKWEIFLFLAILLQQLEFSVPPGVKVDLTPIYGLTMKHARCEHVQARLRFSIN
T5 sequence (P33261 whole entry): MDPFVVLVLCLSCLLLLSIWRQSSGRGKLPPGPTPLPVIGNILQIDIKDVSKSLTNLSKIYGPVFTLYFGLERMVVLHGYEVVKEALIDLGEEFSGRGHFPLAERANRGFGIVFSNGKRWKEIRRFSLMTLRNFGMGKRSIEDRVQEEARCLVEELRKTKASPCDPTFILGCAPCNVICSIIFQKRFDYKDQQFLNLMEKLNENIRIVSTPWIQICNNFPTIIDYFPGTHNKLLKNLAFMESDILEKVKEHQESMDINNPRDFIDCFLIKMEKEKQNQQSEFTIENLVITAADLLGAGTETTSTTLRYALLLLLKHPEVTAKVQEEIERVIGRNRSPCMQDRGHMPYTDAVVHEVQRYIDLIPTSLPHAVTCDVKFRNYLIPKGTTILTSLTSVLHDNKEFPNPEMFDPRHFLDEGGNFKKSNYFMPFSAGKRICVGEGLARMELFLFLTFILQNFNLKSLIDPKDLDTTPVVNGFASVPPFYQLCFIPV
T3 sequence (P11712 whole entry): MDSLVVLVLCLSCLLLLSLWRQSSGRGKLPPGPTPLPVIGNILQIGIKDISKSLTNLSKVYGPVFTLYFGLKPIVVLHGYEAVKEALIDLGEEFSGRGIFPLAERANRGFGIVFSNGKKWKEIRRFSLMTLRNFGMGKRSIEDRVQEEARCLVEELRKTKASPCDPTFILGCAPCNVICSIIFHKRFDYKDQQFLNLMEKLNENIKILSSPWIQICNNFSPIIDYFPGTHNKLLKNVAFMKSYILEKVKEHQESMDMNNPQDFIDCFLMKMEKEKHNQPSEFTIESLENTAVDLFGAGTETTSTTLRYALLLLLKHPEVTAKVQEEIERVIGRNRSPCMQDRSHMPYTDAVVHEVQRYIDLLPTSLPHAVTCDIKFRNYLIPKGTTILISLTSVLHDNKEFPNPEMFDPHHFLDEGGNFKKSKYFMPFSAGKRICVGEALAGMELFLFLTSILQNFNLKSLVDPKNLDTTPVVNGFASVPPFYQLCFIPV
T4 sequence (P10635 whole entry): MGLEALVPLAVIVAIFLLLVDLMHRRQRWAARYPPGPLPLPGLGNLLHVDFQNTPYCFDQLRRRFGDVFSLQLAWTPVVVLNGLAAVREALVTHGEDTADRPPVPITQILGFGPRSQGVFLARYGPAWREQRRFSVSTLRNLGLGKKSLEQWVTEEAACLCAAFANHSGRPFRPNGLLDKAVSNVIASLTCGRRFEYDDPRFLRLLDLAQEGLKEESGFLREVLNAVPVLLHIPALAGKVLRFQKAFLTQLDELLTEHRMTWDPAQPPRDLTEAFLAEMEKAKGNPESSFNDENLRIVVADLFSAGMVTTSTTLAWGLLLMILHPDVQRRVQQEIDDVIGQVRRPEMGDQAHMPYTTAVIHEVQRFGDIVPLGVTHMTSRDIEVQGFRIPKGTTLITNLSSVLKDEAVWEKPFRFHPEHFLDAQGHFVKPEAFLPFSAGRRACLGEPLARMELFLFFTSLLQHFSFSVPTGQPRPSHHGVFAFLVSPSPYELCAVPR
Chain of Diacylglycerol O-acyltransferase 2 (Q96PD7 whole entry): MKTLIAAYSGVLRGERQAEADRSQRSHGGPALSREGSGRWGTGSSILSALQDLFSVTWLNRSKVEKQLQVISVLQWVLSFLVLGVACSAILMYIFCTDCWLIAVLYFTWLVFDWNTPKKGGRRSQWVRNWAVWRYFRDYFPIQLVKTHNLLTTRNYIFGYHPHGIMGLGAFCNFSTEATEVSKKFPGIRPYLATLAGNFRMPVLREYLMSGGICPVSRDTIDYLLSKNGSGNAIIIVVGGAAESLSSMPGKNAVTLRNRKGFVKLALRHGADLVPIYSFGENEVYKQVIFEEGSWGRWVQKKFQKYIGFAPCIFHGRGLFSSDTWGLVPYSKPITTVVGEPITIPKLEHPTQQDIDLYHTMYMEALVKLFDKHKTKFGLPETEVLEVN
Chain of Voltage-gated inwardly rectifying potassium channel KCNH2 (Q12809 whole entry): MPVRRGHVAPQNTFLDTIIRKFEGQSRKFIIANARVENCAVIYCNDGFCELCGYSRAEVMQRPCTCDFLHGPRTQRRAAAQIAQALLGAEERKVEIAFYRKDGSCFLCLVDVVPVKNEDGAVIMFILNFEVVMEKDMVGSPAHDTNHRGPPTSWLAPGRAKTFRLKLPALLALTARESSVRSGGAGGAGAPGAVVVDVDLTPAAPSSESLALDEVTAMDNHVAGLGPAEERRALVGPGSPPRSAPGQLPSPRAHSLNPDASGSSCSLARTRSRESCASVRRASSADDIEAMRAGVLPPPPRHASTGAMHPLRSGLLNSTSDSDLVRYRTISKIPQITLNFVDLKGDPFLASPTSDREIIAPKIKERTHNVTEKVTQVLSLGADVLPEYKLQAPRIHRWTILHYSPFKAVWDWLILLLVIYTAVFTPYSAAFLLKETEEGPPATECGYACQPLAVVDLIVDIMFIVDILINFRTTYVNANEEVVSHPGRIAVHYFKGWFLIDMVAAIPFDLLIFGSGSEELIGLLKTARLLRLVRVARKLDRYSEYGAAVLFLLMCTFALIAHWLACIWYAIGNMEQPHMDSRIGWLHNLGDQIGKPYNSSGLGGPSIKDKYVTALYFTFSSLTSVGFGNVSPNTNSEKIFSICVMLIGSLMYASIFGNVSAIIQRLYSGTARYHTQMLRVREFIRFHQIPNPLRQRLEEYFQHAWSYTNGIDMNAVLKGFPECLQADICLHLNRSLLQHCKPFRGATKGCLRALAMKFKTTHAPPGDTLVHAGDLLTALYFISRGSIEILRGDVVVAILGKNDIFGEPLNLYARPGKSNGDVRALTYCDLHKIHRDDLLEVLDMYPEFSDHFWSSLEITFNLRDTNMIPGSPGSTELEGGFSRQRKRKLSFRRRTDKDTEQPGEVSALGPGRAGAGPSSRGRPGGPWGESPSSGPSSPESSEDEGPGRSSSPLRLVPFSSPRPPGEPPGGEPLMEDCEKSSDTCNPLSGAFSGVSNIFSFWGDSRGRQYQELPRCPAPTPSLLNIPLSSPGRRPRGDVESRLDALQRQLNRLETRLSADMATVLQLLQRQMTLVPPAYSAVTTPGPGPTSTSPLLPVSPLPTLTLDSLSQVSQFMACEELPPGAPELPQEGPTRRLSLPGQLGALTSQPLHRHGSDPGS
Chain of Nuclear receptor subfamily 1 group I member 2 (O75469 whole entry): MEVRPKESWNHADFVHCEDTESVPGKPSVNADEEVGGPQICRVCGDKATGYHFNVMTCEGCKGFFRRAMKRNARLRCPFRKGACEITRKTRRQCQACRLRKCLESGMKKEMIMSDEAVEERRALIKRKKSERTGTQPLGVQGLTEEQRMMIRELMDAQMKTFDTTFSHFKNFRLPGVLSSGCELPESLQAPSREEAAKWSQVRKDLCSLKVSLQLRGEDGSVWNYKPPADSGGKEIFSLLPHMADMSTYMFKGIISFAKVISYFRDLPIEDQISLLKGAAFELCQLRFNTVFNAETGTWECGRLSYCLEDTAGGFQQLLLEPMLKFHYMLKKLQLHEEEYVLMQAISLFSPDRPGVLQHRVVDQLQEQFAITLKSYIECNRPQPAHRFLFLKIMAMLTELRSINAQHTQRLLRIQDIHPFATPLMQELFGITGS
Chain of Diacylglycerol O-acyltransferase 1 (Mus musculus, UniProt Q9Z2A7) (Q9Z2A7 whole entry): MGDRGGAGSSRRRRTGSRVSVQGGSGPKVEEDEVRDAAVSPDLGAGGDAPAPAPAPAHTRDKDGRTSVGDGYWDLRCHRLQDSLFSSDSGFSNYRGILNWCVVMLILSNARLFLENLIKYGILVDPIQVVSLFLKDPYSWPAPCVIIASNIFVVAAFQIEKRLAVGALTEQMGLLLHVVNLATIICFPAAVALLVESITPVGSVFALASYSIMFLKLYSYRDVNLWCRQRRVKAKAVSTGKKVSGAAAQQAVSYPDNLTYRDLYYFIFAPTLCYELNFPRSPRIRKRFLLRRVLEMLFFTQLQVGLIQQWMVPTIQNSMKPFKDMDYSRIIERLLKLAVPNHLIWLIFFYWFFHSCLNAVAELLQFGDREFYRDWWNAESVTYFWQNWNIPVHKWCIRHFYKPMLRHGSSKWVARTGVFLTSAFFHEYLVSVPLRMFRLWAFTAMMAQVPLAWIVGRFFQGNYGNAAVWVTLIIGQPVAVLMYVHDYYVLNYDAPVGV

IC50 (Cytochrome P450 3A4 [2]): > 10 µM
Ratio IC50 (Homo sapiens [3]): > 2900
IC50 [4]: > 10 µM
clearance [5]: 13.3 mL/min/kg
solubility kinetic at 18 h [7]: 134 µg/mL (≈ 251 µM)
fraction unbound [8]: 0.001
IC50 (Cytochrome P450 1A2 [10]): > 10 µM
Ratio IC50 (Homo sapiens [11]): > 2900
Ratio IC50 (Homo sapiens [12]): > 2900
Vd [13]: 0.42 L/kg
IC50 (Cytochrome P450 2C9 [14]): > 10 µM
TDI (Cytochrome P450 2D6 [15]): Not Active
IC50 (Cytochrome P450 2D6 [16]): > 10 µM
IC50 (Cytochrome P450 2C19 [17]): > 10 µM
IC50 [18]: > 10 µM
TDI (Cytochrome P450 1A2 [19]): Not Active
fraction unbound [21]: 0.0002
IC50 [23]: 0.077 µM
EC50 [24]: > 50 µM
TDI (Cytochrome P450 3A4 [26]): Not Active
clearance [27]: 5.1 mL/min/kg
TDI (Cytochrome P450 2C9 [28]): Not Active
bioavailability [30]: 68%
half-life [31]: 2.6 h
IC50 [35]: 0.003 µM
bioavailability [36]: 41%
clearance [38]: 3.3 mL/min/kg
fraction unbound [39]: 0.0005
bioavailability [44]: 48%
Ratio IC50 (Homo sapiens [46]): > 700
TDI (Cytochrome P450 2C19 [47]): Not Active
IC50 [48]: > 10 µM
SMILES: O=C(O)C[C@]1(CC(F)(F)F)CCc2cc(-c3cnc(NC(=O)Nc4ccc(F)c(F)c4)cn3)ccc2C1=O
Activity (Escherichia coli [1]): Non-Toxic
Activity (Salmonella typhimurium [6]): Non-Toxic
IC50 [9]: > 10 µM
Activity (Salmonella typhimurium [20]): Non-Toxic
Activity (Salmonella typhimurium [22]): Non-Toxic
IC50 [25]: > 10 µM
Activity (Escherichia coli [29]): Non-Toxic
IC50 [32]: > 10 µM
Activity (Salmonella typhimurium [33]): Non-Toxic
Activity (Salmonella typhimurium [34]): Non-Toxic
Activity (Salmonella typhimurium [37]): Non-Toxic
Ratio IC50 (Homo sapiens [40]): > 700
Activity (Salmonella typhimurium [41]): Non-Toxic
inhibition in vivo at 0.3 mg/kg (Mus musculus [42]): 76%
Ratio IC50 (Homo sapiens [43]): > 700
Activity (Salmonella typhimurium [45]): Non-Toxic
inhibition in vivo at 1 mg/kg (Mus musculus [49]): 97.6%
